Bioassay records deposited in PubChem by several laboratories.
Only some compounds are listed: those with a hit (about 2% of all), similar ones and a draw of the others.
NR2E3 ag-1: activates human NR2E3 receptor. Q9Y5X4. inhibition of corepressor binding, % at 3.98 µM. AID 602229. CHO-S Gal4-NCOR/VP16-NR2E3 two-hybrid, luciferase. hit rate 0.35% among 360,000;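 active = inhibition above the mean of all tested compounds plus 3 SD, cut at about 70% in these data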;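 note: 0% = DMSO with NR2E3 transfected cells and 100% = cells lacking NR2E3 construct; higher means lower luciferase signal from less NR2E3 corepressor binding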
Target sequence (Q9Y5X4 whole entry, looked up, the tested form may be a part): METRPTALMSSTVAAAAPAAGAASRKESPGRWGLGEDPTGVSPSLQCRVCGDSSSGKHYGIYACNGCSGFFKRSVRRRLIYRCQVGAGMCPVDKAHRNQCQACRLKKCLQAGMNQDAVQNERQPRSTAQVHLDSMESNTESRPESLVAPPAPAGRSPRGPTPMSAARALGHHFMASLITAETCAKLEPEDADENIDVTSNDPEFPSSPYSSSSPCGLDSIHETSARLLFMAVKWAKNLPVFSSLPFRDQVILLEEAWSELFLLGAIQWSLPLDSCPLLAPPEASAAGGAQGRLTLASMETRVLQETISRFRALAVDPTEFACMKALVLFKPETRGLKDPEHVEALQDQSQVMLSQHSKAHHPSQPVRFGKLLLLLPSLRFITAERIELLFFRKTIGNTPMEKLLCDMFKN
Myeloid diff MLP: compounds promoting myeloid differentiation. calls only at 10 µM. hit rate 1% among 360,000. ER-HoxA9 myeloid progenitors, lysozyme-GFP differentiation, flow cytometry;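 active = normalized GFP-positive differentiation at or above the plate's own cutoff, the solvent-only control mean plus 3 SD; inconclusive = no clear call, values can overlap the other calls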;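 note: cells exposed to compound for four days before flow analysis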
FXN GAA850 act: frataxin GAA850 promoter activation | activation, % at 6 µM | HEK293 lucGAA850 FXN promoter luciferase reporter, 24 h; percent of 10 µM SAHA response | hit rate 0.56% among 360,000 | AID 540364;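 active = activation above the average of all compounds screened plus 3 SD, cutoff fixed separately per campaign, cut at about 7.5% in these data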;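 note: 0% = DMSO wells and 100% = 10 µM SAHA wells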
NR2E3 ag-2: agonists of human nuclear receptor NR2E3; inhibition of corepressor binding, % at 4.78 µM; GST-NR2E3/biotin-RetCOR TR-FRET, 1536-well; hit rate 0.12% among 320,000; Q9Y5X4;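 active = percent inhibition above the cutoff of mean plus 3 SD of all tested compounds, set per screening campaign, cut at about 20% in these data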;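 note: 0% = DMSO wells and 100% = biotin wells as full block of FRET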
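Test system: GST-NR2E3 and biotin-RetCOR proteins | Quantity: 1.35 nM GST-tagged NR2E3 final | Medium: Tris pH 7.5 | Also added: 7 nM biotin-RetCOR | Dosing: Compound at 4.8 µM, single dose | Timing: 5 h at 4 °C | Detection: Time-resolved FRET | Read-out basis: Percent inhibition | Benchmarks: Biotin wells as high control, 0.6% DMSO wells as low control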
T cell modulator: T cell immune modulators affecting CD8 T cell-vesicle binding; 2C CD8+ T cell-vesicle binding, flow cytometry; stronger effect = lower value; response (vesicle binding), % at 7 µM; hit rate 0.068% among 330,000;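 active = response, share of CD8 T cells binding vesicles, and their 90th percentile fluorescence all below set limits, cut at about 80% in these data, passing the limit was not always enough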;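 note: values below 100% mean blocked vesicle binding to the CD8+ T cells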
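Incubation: binding step 1.5 h, 37 °C, antibody labelling 20 min, ice; system: murine 2C transgenic CD8+ T lymphocytes; technique: cytometric PE anti-B7-1 and Alexa647 anti-CD8 signals after 1% paraformaldehyde fixation; also added: QL9-charged Drosophila Ld/ICAM-1/B7-1 vesicles; control set: naked versus QL9-loaded vesicles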
Active calls of the source: *; i = inactive; ? = inconclusive; nt = no result shown; + = active, no number; ! = not active in a repeat.

SMILES	NR2E3 ag-1	Myeloid diff MLP	FXN GAA850 act	NR2E3 ag-2	T cell modulator
NNc1ncnc2scc(-c3ccc(Cl)cc3)c12	0	+	3	-1	235
COc1ccc([N+](=O)[O-])cc1NC(=O)C(C)Sc1ccccc1 (stereo not given)	-20	i	2	5	0
O=C(O)c1cc(-c2ccc3ccccc3c2)nc2ccc(F)cc12	-57	+	0	0	nt
N#Cc1c2c(c(=S)n(-c3ccccc3)c1N)CCCC2	2	+	-1	3	246
COc1cccc2sc(=NC(=O)CS(=O)(=O)c3ccc(F)cc3)n(C)c12	-5	i	1	3	342
O=S(=O)(NCCc1csc(-c2cccnc2)n1)c1ccc2c(c1)OCCO2	-8	+	0	3	921
COC(C[C@H]1O[C@@H]1[C@H](O)COCc1ccccc1)OC	2	+	2	3	331
O=C(COC(=O)C1CCC1)NC(=O)c1ccccc1	-28	i	1	-2	0.0*
C/C(=N/NC(=O)OC(C)(C)C)c1ccco1	-49	i	4	3	377
C/C(=N\NC(=S)NCCc1ccccc1)c1ccc(C#N)cc1	20	i	0	1	687
CC(=O)c1ccc(C(=O)Nc2sc3c(c2C(N)=O)CCN(Cc2ccccc2)C3)cc1	-3	+	-2	-102	413
N/C(=N\OC(=O)Nc1ccccc1)c1ncc([N+](=O)[O-])s1	13	+	6	2	i
COc1ccccc1OCCCCCc1c(C)n[nH]c1C	30	i	3	9	nt
COc1cc2ccc(C(C)=NNC(N)=S)cc2cc1OC	-12	+	2	nt	nt
Cc1ccc(N2C3=C(C(=O)CC(C)(C)C3)C(c3cn(C)nc3C)C3=C2CC(C)(C)CC3=O)cc1	2	+	1	9	407
COc1cc(/C=C/C(=O)c2c(O)ccc3c(C)cc(=O)oc23)ccc1O	-27	i	0	4	321
O=C(c1[nH]c(C(F)(F)F)nc1-c1ccccc1)N1CCN(c2ncccc2C(F)(F)F)CC1	-10	i	nt	nt	nt
COc1ccc(NC(=O)N[C@H]2C=C[C@@H](CC(=O)NC3CCC3)O[C@@H]2CO)cc1	nt	i	nt	nt	nt
COc1cccc(CN(CCC(C)C)S(=O)(=O)c2cc(Br)ccc2Br)c1	0	nt	2	nt	nt
O=C1COc2ccc(S(=O)(=O)NCCc3ccccc3)cc2N1	-3	+	0	1	360
CCn1c(SCC(=O)OCc2ccccc2)nnc1-c1ccco1	14	i	0	2	389
Cc1ccc(O)c(C(=O)c2cnc3c(c2)COc2ccccc2-3)c1	-41	+	0	6	255
COCCNC(=O)C1(C)CCCN(C(=O)c2ccc3c(c2)OCO3)C1 (stereo not given)	16	i	-1	nt	nt
Cc1cc(=O)[nH]c(N/N=C/c2sccc2C)n1	-40	i	4	-3	242
Fc1ccc(-n2c(-c3ccco3)nc3nc4ccccc4nc32)cc1	20	+	1	4	312
SMILES	NR2E3 ag-1	Myeloid diff MLP	FXN GAA850 act	NR2E3 ag-2	T cell modulator
Cc1cccc(C)c1OCC(=O)NNC(=O)CCCn1c(=O)oc2ccccc21	-8	i	1	nt	260
CC(=O)c1c(O)c2ccccc2n(Cc2ccccc2)c1=O	-28	i	0	1	58*
CNc1c2cccc(C)c2nc2c(C(=O)NCCN(C)C)cccc12	35	nt	-15	nt	nt
COc1ccc(Cn2cc(CN3CC(N4CCN(C5CCN(C)CC5)CC4)CS3(=O)=O)nn2)cc1 (stereo not given)	10	i	nt	nt	nt
COc1ccccc1-c1nc(=S)c(C(C)=O)c(C)[nH]1	-5	i	2	6	226
O=C(Nc1ccc2c3c(cccc13)CC2)c1cccc([N+](=O)[O-])c1	-21	i	2	4	132
CCCN1CCc2c(sc(NC(=O)c3ccc(S(=O)(=O)N4CCN(C(=O)OCC)CC4)cc3)c2C(N)=O)C1	-6	+	4	4	369
COc1cc2c(cc1O)C(CSC)Cc1cc3c(cc1N(C)CC2)OCO3 (stereo not given)	-10	i	0	nt	nt
CCN1CCN(C2=CC3=CC(=C(C#N)C#N)CCC3CC2)CC1 (stereo not given)	-15	+	-2	nt	nt
N#CC1=C(N)SC(N)=C(C#N)C1CCc1ccccc1	-17	+	1	8	207
COc1cc2c(cc1OC)-c1cc(OCCN3CCOCC3)nc(=O)n1CC2	-1	+	4	-4	279
Cc1cc(-c2cccs2)c2c(N)c(C(=O)c3ccc4c(c3)OCO4)sc2n1	-9	+	1	-1	194
COCCOC(=O)c1cc(C(=O)c2cc(F)ccc2O)coc1=N	-12	+	1	1	691
COc1nc(C)ccc1-c1noc(-c2cccnc2)n1	-70	i	3	2	186
COc1ccc(C(=O)Nc2ccccc2C(=O)NC(Cc2ccc(O)cc2)C(=O)NNC(=O)c2ccccc2Cl)cc1 (stereo not given)	5	i	1	-2	229
O=c1[nH][nH]c2c1[C@H](CCc1cccc(Cl)c1)O[C@H](C1CCCC1)C2	-21	i	nt	nt	nt
O=C(C1CCCN(S(=O)(=O)c2cccc3nonc23)C1)N1CCN(c2cccc(Cl)c2)CC1 (stereo not given)	0	+	-3	1	498
COc1ccccc1CNc1nc(NCCOc2ccccc2Cl)c2sccc2n1	27	i	-1	nt	nt
O=C(NCc1cccnc1)C1CCN(C(=O)c2ccc(Cl)cc2Cl)CC1	3	i	-1	1	652
CC(C)CC(N)c1csc(Nc2ccc(C(F)(F)F)cn2)n1 (stereo not given)	-18	i	-2	nt	nt
Cc1ncc([N+](=O)[O-])n1CC(=O)Nc1ccccc1Cl	-15	i	1	nt	nt
COc1ccc(OC)c(NC(=O)CSc2ncnc3c2cnn3-c2ccccc2Cl)c1	65	+	-6	-2	483
COc1cccc(C(O)c2nc(-c3ccc(F)c(Cl)c3)cs2)c1 (stereo not given)	-2	i	0	nt	nt
CCOC(=O)C1(Cc2ccccc2)CCCN(C(=O)COc2ccccc2OC)C1 (stereo not given)	-106	i	2	nt	nt
O=C(COc1ccccc1Br)NCc1ccco1	-13	i	2	0	136
